Data taken from PubChem BioAssay AID588627 (Johns Hopkins Ion Channel Center, 2011).
Among all 310,000 compounds or so, about 1,400 (0.45%) were called active.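 Rule for the calls: active = calcium response B-score plate-corrected fluorescence ratio at least 3 library SD, with starting fluorescence B-score inside 5 SD; inactive = the rest.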 Only a selection was taken, and actives are over-represented in it overall.

Target: Mas-related G-protein coupled receptor member X1 (Homo sapiens) (UniProt Q96LB2)
Assay: agonists of human MrgX1 receptor, primary screen, HEK293 cells, Fluo-4 calcium flux (AID 588627);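 for B-score: B-score of the peak-minus-trough calcium fluorescence change over baseline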
Settings: Fluo-4 calcium fluorescence, agonist mode, at 10 µM; stronger effect = higher value
Summary of the method: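 Material: MrgX1-expressing HEK293 cells; input: 15,000 cells per well; doses: test compound given as first of three sequential additions; schedule: overnight plating before 1 h dye loading; technique: Fluo-4 NW calcium-flux fluorescence, kinetic read; evaluation: baseline-normalised fluorescence change ratio, B-scored; control set: plate-wise positive and negative controls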

Mas-related G-protein coupled receptor member X1 (Homo sapiens), sequence (Q96LB2 whole entry, looked up): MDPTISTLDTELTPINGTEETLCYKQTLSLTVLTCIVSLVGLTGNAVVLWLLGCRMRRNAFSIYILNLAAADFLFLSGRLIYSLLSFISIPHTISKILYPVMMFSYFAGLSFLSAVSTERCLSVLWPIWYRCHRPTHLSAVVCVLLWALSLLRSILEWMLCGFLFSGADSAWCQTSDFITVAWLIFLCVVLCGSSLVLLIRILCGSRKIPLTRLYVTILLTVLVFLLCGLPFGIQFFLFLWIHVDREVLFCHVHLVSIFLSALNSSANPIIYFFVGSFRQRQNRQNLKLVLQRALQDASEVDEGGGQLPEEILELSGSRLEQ

B-score, inactive:
CCOc1ccc(C(c2c(C)[nH][nH]c2=O)c2c(C)[nH][nH]c2=O)cc1OCC
O=C(Cn1ccc2cc(S(=O)(=O)N3CCCC3)ccc21)NCc1ccccc1
CCc1cccc(C)c1NC(=O)COC(=O)Cc1ccsc1
Cn1c(N)cc(-c2ccc(F)cc2)c(C#N)c1=O
CN(C)Cc1ccc(F)cc1Sc1cc(Cl)ccc1Cl
CCOc1ccc(Br)cc1CSC(=N)N
O=C(/C=C/c1ccc(Cl)c([N+](=O)[O-])c1)c1ccc(O)cc1
COc1ccc(NC(=O)CC2C(=O)NC3CCCCC3N2C(=O)c2ccc(F)cc2)cc1 (centres undefined)
COCOc1cc(O)c(C(=O)/C=C/c2ccc(OCOC)c(OCOC)c2)c(OCOC)c1
CC1CN(C(=O)COC(=O)c2cccc(NS(=O)(=O)c3ccccc3)c2)CC(C)O1 (centres undefined)
CCN(CC(=O)Nc1ccc2c(c1)OCCO2)Cc1cc(=O)oc2cc(C)c(C)cc12
Cc1ccc(C(=O)C[n+]2cc(-c3ccccc3)n3c2CCCCC3)cc1
O=C(COC(=O)CNS(=O)(=O)c1ccccc1)NC12CC3CC(CC(C3)C1)C2
O=C(NCC(=O)N1CCCC(C(F)(F)F)C1)c1ccccc1F (centres undefined)
O=C(Cc1csc(Nc2nc(=S)[nH]c3ccccc23)n1)NCCCN1CCN(c2cccc(Cl)c2)CC1
Cc1ccc(CSCC2Nc3ccc(C(=O)N4CCN(c5ccc(F)cc5)CC4)cc3NC2=O)cc1 (centres undefined)
COc1ccccc1N1CC(C(=O)Nc2nnc(SCC(=O)NC(C)C)s2)CC1=O (centres undefined)
O=C(CN1CCC(O)(c2ccccc2)CC1)Nc1ccc2c(c1)OCCO2
C/C(=N\NC(=O)c1ccc2ccccc2c1)c1cccnc1
CC(C)CN(Cc1c(O)ccc2c(=O)c(-c3ccccc3)coc12)CC(C)C
O=C(CC1SCCNC1=O)Nc1ccc(Cl)c(Cl)c1 (centres undefined)
COc1ccc(/C=C(\NC(=O)c2ccccc2)C(=O)NCCN2CCOCC2)cc1OC
CCNc1nc(NC(C)C)nc(OCCOC(=O)c2ccccc2)n1
COc1ccccc1NC(=O)C1=C(C)Nc2nnnn2C1c1cccc(Br)c1 (centres undefined)
CN(C)/C(=N\OC(=O)c1ccccc1)c1nonc1N
CCCOc1ccc(C2c3c(oc4cc(C)c(C)cc4c3=O)C(=O)N2CCCN2CCOCC2)cc1 (centres undefined)
COc1cccc(CNC(=O)c2nnn(CC(=O)Nc3cc(C)ccc3C)c2N)c1
COC1(C2=NCCN2)COc2ccccc2O1 (centres undefined)
O=C(COC(=O)/C=C/c1cccc(Cl)c1)NCCc1ccccc1
Cc1ccnc(SCC(N)=O)n1
CCOc1cccc(OCCCOc2cccc3cccnc23)c1
CCOC(=O)/C(=N\Nc1ccccc1[N+](=O)[O-])c1csc(Nc2ccccc2)n1
CC(C)C(=O)NCC(c1cccs1)S(=O)(=O)c1ccc(F)cc1 (centres undefined)
CN(C)c1ccnc2sc(C(=O)c3ccccc3)c(N)c12
CN(C)C(=O)N=NC(=O)N(C)C
COCCNC(=O)C1CCN(C(=O)C2CC(=O)N(c3ccc(C)cc3)C2)CC1 (centres undefined)
O=C(O)c1ccc(/C=C2\SC(=S)N(NC(=O)c3ccc(Br)cc3)C2=O)cc1
COCCCNc1nc2ccccc2nc1NS(=O)(=O)c1ccc(F)cc1
COc1ccnc(Oc2ccccc2)n1
CC(C)N(c1ccccc1)c1ncnc(NCCC(=O)O)c1[N+](=O)[O-]
CNC(=S)N1CCC(NC(=O)C(Cc2ccc(F)cc2)NC(C)=O)CC1 (centres undefined)
CCCc1ccc(OCC(=O)NNC(=S)NC(=O)c2ccco2)cc1
O=C(Nc1cccc(F)c1)c1coc(=O)c(Br)c1
Cc1nc(N)nc(SCc2ccc([N+](=O)[O-])cc2)c1N
O=C(NNC(=S)NCc1ccco1)C(c1ccccc1)c1ccccc1
CN(CC(=O)Nc1cccc(F)c1)C(=O)C1CSC2(C)CCC(=O)N12 (centres undefined)
CCc1noc(C)c1C(=O)Nc1nc(-c2ccccc2)cs1
CC(C)(C)SCCNC(=O)c1cccc([N+](=O)[O-])c1
Cn1c(Cn2nnc3ccccc32)nnc1SCC(=O)c1ccccc1F
C#CCOCCOCCOCCNc1nc(N2CCN(C(=O)CCCCCCCCCCNC(=O)[C@H]([C@@H](C)CC)n3cc(CCCCN=C(N)N)nn3)CC2)nc(N2CCN(C(=O)CCCCCCCCCCNC(=O)[C@H](CO)n3cc(CCCSC)nn3)CC2)n1
N/C(=N\OC(=O)CCCC(=O)O)c1ncc(C(F)(F)F)cc1Cl
CS(=O)(=O)c1sc(C(=O)NC(=S)Nc2ccc(OC(F)(F)F)cc2)c2c1C=CCC2
O=C1CC2(CCCC2)Oc2ccc(Cl)cc21
CS(=O)(=O)N(CC(=O)N1CCCC1)Cc1ccccc1
O=C(CSC1=NS(=O)(=O)c2cc(F)ccc2N1)Nc1ccccc1F
CCCCCOc1ccc(CSC2=NCCN2)cc1[N+](=O)[O-]
Cc1nc2ccccn2c(=O)c1NC(=O)c1cccs1
CC1CCCCC1NC(=O)CN1CCC(O)(c2ccc3c(c2)OCO3)CC1 (centres undefined)
COC(=O)C1=C(C(=O)c2ccc(C)cc2)C(c2ccccc2)n2nnnc2N1 (centres undefined)
O=C(c1cc(C(=O)N2CCN(c3ccc(F)cc3)CC2)cc([N+](=O)[O-])c1)N1CCN(c2ccc(F)cc2)CC1
COc1ccc(OCc2cn3c(C)cc(C)nc3n2)cc1
O=C(NC1CCCCC1)c1ccc(-c2ccc(Cl)cc2)o1
Cc1ccc2c(c1)C1CN(C)CCC1N2S(=O)(=O)c1ccc(Oc2ccc([N+](=O)[O-])cc2)cc1 (centres undefined)
Cn1c(=O)c2cc(S(=O)(=O)NCCC(=O)Nc3ccc(F)cc3F)ccc2n(C)c1=O
C=CCn1c(=NC(=O)c2cccs2)sc2cc(NC(C)=O)ccc21
O=c1nc2s/c(=C\c3ccco3)c(=O)n2nc1Cc1ccccc1
COc1ccc(C(=O)NNC(=S)NC(=O)c2ccccc2[N+](=O)[O-])cc1
COc1cccc(-c2ccc(SCC(=O)N3CCN(c4ccccc4)CC3)nn2)c1
CCCc1nc2c(c(=O)c3ccccc3n2C)c(=O)n1-c1cc(C)cc(C)c1
O=C(NCCC1CCCCN1S(=O)(=O)c1ccc(F)cc1)C(=O)NC1CC1 (centres undefined)
CN(C)Cc1c(C#N)c2ccccc2n1C
CN(Cc1ccccc1)C(=O)CCc1ccccc1
CCn1c(SCc2ccccc2)nc2c(c1=O)SCC2
Cc1nn(CCCC(=O)NCc2ccccc2Cl)c(=O)c2nccn12
CC(=O)c1c(O)cc2n(c1=O)-c1ccc(Cl)cc1C2(C)C
COc1ccc(C(=O)NC2CCN(C(=S)NCCc3ccccc3)CC2)cc1
O=C(COC(=O)c1cccc(Cl)c1)Nc1ccc2[nH]c(=O)[nH]c2c1
CCCc1[nH]nc2c1C(C1CC=CCC1)C(C#N)=C(N)O2 (centres undefined)
CCOC(=O)CCc1c(C)c(C#N)c2[nH]c3ccccc3n2c1=O
Cc1ccc(CS(=O)(=O)CCC(=O)NC2CC2)cc1
Cc1cccc(-c2nc3c(c(SCC(=O)N4CCOCC4)n2)CCCC3)c1
Cc1cc(=O)oc2c3c(cc(OCC(=O)N[C@H](C(=O)O)c4ccccc4)c12)OC(C)(C)CC3
O=C1/C(=C\c2ccsc2)NC(=S)N1c1ccccc1

B-score, active:
CC(Oc1ccc2ccccc2c1)C(=O)NNC(=S)NC(=O)c1ccco1 (centres undefined) 69.9
Cc1[nH][nH]c(=O)c1C(c1ccc(-c2ccc(Cl)cc2)o1)c1c(C)[nH][nH]c1=O 46.3
O=C1Nc2cc(C(=O)N3CCN(c4ccc(F)cc4)CC3)ccc2NC1CSCc1cccc(F)c1 (centres undefined) 28.7
O=C(N/N=C/c1cc(Cl)cc([N+](=O)[O-])c1O)C(O)(c1ccccc1)c1ccccc1 36.2
CN1CCN(/N=C/c2ccc(-c3ccc([N+](=O)[O-])cc3)o2)CC1 31.5
O=C(CC(O)(C(F)(F)F)C(F)(F)F)Nc1ccc(Cl)c(Cl)c1 38.4
Cc1c(C)c2c(OCC(=O)N[C@@H](C(=O)O)c3ccccc3)cc3c(c2oc1=O)CCC(C)(C)O3 43.9
CC(C[N+](C)(C)C)OC(N)=O (centres undefined) 36.5
Cc1nc(C)c(-c2csc(NCCc3ccccc3)n2)s1 32.5
CC[n+]1cc(C)ccc1/C=C/c1ccc(N(C)C)cc1 27.3
OCc1ccc(OCCCOc2cccc3cccnc23)cc1 27.9
Cc1ccc(NC2(C#N)C(=O)Nc3ccccc32)cc1 (centres undefined) 45
O=[N+]([O-])/C=C/c1ccc2c(ccn2Cc2ccccc2)c1 37.8
O=C(CCN1CCc2ccccc2C(O)(c2ccccc2)C1)c1ccc2c(c1)OCCO2 (centres undefined) 29.6
N#C/C(=C/c1ccc(N2CCCCC2)o1)C(=O)NCCc1c[nH]c2ccccc12 37.2
O=C1Cc2ccccc2Sc2ccc(Cl)cc21 28.3
COc1ccccc1N(CC(=O)N1CCCCC1)S(=O)(=O)c1ccccc1 50
COc1ccc(OC)c(C(=O)c2ccc(Cl)cc2)c1 29.4
Cc1ccnc(-n2sc3ccccc3c2=O)n1 37
CCCCOc1ccc(CSC(=N)N)cc1[N+](=O)[O-] 42.7
COc1ccc(C(=O)NC(=S)NNC(=O)CCc2ccccc2)cc1 107
